Experimental data: ChEMBL document CHEMBL1121982 (J Med Chem, 1982)

Tests used:
[1] = biological target: T1, Delta-type opioid receptor (Mus musculus, UniProt P32300); test: Inhibitory potency against Opioid receptor delta 1 in mouse vas deferens assay; assay type: functional, tissue-based
How it was run: (§1)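 Vasa deferentia were taken from adult male Swiss Webster albino mice (30-50 g) killed by cervical dislocation. Fat, connective tissue and the blood vessel were removed and semen was expressed. Contractions were recorded with a force transducer, and twitch-height reduction at several doses gave log dose-response curves.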

[2] = biological target: T2, Mu-type opioid receptor (Rattus norvegicus, UniProt P33535); test: Inhibition of binding of [3H]naloxone to Opioid receptor mu 1 in the rat brain homogenate; assay type: tissue-based
T2 sequence (P33535 whole entry): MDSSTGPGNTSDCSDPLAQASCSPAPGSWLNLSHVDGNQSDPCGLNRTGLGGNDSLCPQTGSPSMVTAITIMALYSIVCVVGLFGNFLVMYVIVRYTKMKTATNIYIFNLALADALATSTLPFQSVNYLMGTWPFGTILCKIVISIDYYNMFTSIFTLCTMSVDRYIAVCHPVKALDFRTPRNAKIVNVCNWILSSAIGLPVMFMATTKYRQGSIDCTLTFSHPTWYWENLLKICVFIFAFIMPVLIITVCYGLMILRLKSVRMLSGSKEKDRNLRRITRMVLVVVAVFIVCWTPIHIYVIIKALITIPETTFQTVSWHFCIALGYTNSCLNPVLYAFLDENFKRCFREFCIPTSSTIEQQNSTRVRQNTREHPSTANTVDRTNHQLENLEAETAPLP

[3] = biological target: T3, Delta-type opioid receptor (Rattus norvegicus, UniProt P33533); test: Inhibition of [3H][D-Ala2,D-Leu5]enkephalin binding to Opioid receptor delta 1 in the rat brain homogenate; assay type: tissue-based
T3 sequence (P33533 whole entry): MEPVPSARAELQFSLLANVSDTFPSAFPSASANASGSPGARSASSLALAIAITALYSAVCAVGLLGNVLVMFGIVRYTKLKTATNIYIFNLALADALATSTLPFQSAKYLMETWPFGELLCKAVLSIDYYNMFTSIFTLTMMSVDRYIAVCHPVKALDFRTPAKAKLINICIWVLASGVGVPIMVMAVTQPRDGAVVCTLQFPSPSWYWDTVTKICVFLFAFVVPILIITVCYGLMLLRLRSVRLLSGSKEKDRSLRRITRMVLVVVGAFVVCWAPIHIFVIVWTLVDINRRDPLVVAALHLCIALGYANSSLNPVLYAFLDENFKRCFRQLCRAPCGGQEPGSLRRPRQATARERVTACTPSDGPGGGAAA

[4] = biological target: T3, Delta-type opioid receptor; test: Inhibition of binding of [3H][D-Ala2,D-Leu5]enkephalin to Opioid receptor delta 1 in the rat brain homogenate; assay type: tissue-based
[5] = biological target: Mu-type opioid receptor (Cavia porcellus) (UniProt P97266); test: Sensitivity to naloxone against Opioid receptor mu 1 in the guinea pig ileum assay; assay type: functional, tissue-based
Sequence of Mu-type opioid receptor (Cavia porcellus) (P97266 whole entry): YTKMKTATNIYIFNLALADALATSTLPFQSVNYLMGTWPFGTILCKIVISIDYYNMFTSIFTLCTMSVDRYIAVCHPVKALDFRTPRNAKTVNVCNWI
How it was run: (§2)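 Ke for naloxone as antagonist in the isolated tissue assay. It was derived from the ratio of agonist IC50 values measured with and without a fixed naloxone concentration.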

[6] = biological target: Delta-type opioid receptor (Mus musculus) (UniProt P32300); test: […] in mouse vas deferens assay for Opioid receptor delta 1; assay type: functional; how it was run: as §2
Sequence of Delta-type opioid receptor (Mus musculus) (P32300 whole entry): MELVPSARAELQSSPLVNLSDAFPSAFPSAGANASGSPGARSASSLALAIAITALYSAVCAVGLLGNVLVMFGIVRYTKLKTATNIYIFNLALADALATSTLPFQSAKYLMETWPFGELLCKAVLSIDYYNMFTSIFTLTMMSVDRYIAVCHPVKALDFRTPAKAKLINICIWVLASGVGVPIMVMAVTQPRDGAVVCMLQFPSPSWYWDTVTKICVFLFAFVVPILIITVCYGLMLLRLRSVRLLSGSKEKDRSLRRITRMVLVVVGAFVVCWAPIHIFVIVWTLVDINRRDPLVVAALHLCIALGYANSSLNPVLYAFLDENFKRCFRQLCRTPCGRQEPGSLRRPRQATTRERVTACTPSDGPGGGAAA

[7] = biological target: Delta-type opioid receptor (Rattus norvegicus) (UniProt P33533); test: (§3) Ki ratio measured as the inhibitory effect against delta/mu receptor.
Sequence of Delta-type opioid receptor (Rattus norvegicus) (P33533 whole entry): as the sequence (P33533 whole entry) above

[8] = IC50 ratio measured as inhibitory potencies in mouse vas deferens and guinea pig ileum assays; assay type: functional
[9] = biological target: T4, Mu-type opioid receptor (Cavia porcellus, UniProt P97266); test: Inhibitory potency against Opioid receptor mu 1 in the guinea pig ileum assay; assay type: functional, tissue-based
T4 sequence (P97266 whole entry): as the sequence (P97266 whole entry) above
How it was run: (§4)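 Guinea pig ileum bioassay. Twitch-height reduction at several doses gave log dose-response curves.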

[10] = biological target: T1, Delta-type opioid receptor; test: Inhibitory potency against Opioid receptor delta 1 in the mouse vas deferens assay; assay type: functional, tissue-based; how it was run: as §1
[11] = biological target: T4, Mu-type opioid receptor; test: Inhibitory potency against mu receptor in guinea pig ileum assay; assay type: functional, tissue-based; how it was run: as §4
[12] = biological target: Delta-type opioid receptor (Mus musculus) (UniProt P32300); test: as §3
[13] = biological target: Delta-type opioid receptor (Mus musculus) (UniProt P32300); test: IC50 ratio measured as the inhibitory potencies of MVD/GPI.
[14] = biological target: T2, Mu-type opioid receptor; test: Inhibition of [3H]-naloxone binding to mu receptor in rat brain homogenate; assay type: tissue-based
[15] = biological target: Mu-type opioid receptor (Cavia porcellus) (UniProt P97266); test: Sensitivity to naloxone against mu receptor in guinea pig ileum assay; assay type: functional, tissue-based; how it was run: as §2
[16] = biological target: T3, Delta-type opioid receptor; test: Inhibition of binding of [3H][D-Ala2,D-Leu5]enkephalin to delta receptor in the rat brain homogenate; assay type: tissue-based
[17] = biological target: T2, Mu-type opioid receptor; test: Inhibition of [3H]naloxone binding to Opioid receptor mu 1 in rat brain homogenate; assay type: tissue-based
[18] = Ki ratio measured as inhibitory effect against delta and mu opioid receptors
[19] = biological target: Mu-type opioid receptor (Mus musculus, UniProt P42866); test: Inhibitory potency against Opioid receptor mu 1 in mouse vas deferens assay; assay type: functional, tissue-based; how it was run: as §1
Sequence of Mu-type opioid receptor (Mus musculus, UniProt P42866) (P42866 whole entry): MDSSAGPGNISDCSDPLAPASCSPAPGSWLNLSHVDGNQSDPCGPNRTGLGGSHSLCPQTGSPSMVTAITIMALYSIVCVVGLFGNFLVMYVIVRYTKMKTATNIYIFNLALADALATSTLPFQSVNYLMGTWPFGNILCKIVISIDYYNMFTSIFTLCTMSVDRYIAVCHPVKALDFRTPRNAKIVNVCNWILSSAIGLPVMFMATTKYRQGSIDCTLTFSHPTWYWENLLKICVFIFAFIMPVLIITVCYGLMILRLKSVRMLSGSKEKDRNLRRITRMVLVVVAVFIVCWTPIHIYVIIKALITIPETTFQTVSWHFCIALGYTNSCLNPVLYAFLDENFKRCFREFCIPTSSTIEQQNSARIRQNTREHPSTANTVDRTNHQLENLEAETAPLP

T1 sequence (P32300 whole entry): as the sequence (P32300 whole entry) above

Structure (SMILES)	IC50 [2] [nM]	Ki [2] [nM]	Ki [3] [nM]	IC50 [4] [nM]	Ke [5] [nM]	Ke [6] [nM]	Ratio [8]	IC50 [9] [nM]	IC50 [10] [nM]	Ratio [18]	other results
CC(=O)O.CC[C@@H](NC(=O)[C@@H](N)Cc1ccc(O)cc1)C(=O)NCC(=O)N[C@@H](Cc1ccccc1)C(=O)N[C@@H](CC(C)C)C(N)=O	10.1	5.61	4.06	8.94	0.181	1.5	1.59	28.7	–	–	IC50 [1]: 45.6 nM; Ratio [7]: 0.72
CC(C)C[C@H](NC(=O)[C@H](Cc1ccccc1)NC(=O)CNC(=O)[C@@H](C)NC(=O)[C@@H](N)Cc1ccc(O)cc1)C(N)=O	–	–	–	–	0.401	2.36	–	–	8.26	–	IC50 [11]: 7.63 nM
CC(C)C[C@@H]1NC(=O)[C@H](Cc2ccccc2)NC(=O)CNC(=O)[C@H](NC(=O)[C@@H](N)Cc2ccc(O)cc2)CCCCNC1=O	22.4	12.4	14.6	32.2	0.416	0.36	–	4.8	–	–	IC50 [1]: 141 nM; Ratio [12]: 1.18; Ratio [13]: 29.4
CC(=O)O.CCCC[C@@H](NC(=O)[C@@H](N)Cc1ccc(O)cc1)C(=O)NCC(=O)N[C@@H](Cc1ccccc1)C(=O)N[C@@H](CC(C)C)C(N)=O	4.08	2.27	4.35	9.57	0.729	3.19	1.02	24.6	25.2	–	Ratio [7]: 1.92
CC(C)C[C@@H]1NC(=O)[C@H](Cc2ccccc2)NC(=O)CNC(=O)[C@H](NC(=O)[C@@H](N)Cc2ccc(O)cc2)CCCNC1=O	–	31.4	100	221	–	0.216	–	48	–	–	IC50 [14]: 56.6 nM; Ke [15]: 0.671 nM; Ratio [12]: 3.18; Ratio [13]: 9.9
CC(=O)O.CC(C)C[C@@H]1NC(=O)[C@H](Cc2ccccc2)NC(=O)CNC(=O)[C@H](NC(=O)[C@@H](N)Cc2ccc(O)cc2)CCNC1=O	–	–	–	–	–	–	5.77	–	–	–	–
CC(=O)O.CC(C)C[C@@H]1NC(=O)[C@H](Cc2ccccc2)NC(=O)CNC(=O)[C@H](NC(=O)[C@@H](N)Cc2ccc(O)cc2)CNC1=O	95.8	–	53.6	–	0.275	0.387	3.12	23.4	73.1	1.01	IC50 [16]: 118 nM; Ki [17]: 53.2 nM
CC(=O)O.CC(C)C[C@H]1NC(=O)[C@H](Cc2ccccc2)NC(=O)CNC(=O)[C@H](NC(=O)[C@@H](N)Cc2ccc(O)cc2)CCCCNC1=O	8.51	4.73	21.7	47.8	0.553	2.37	7.32	2.39	17.5	4.59	–
CC(=O)O.N[C@@H](Cc1ccc(O)cc1)C(=O)N[C@@H]1CCCCNC(=O)[C@H](Cc2ccccc2)NC(=O)CNC1=O	5.58	3.1	–	98.3	0.875	0.606	4.77	7.09	33.8	14.4	Ki [4]: 44.7 nM
CN1CC[C@]23CCCC[C@H]2[C@H]1Cc1ccc(O)cc13 [LEVORPHANOL]	–	–	–	–	0.127	0.587	16.4	17	–	–	IC50 [19]: 278 nM
CC(C)C[C@@H]1NC(=O)[C@H](Cc2ccccc2)NC(=O)CNC(=O)[C@H](NC(=O)[C@@H](N)Cc2ccc(O)cc2)CCNC1=O	24.9	13.8	115	253	–	–	–	14.1	81.4	–	–
CC(C)C[C@@H]1NC(=O)[C@@H](Cc2ccccc2)NC(=O)CNC(=O)[C@H](NC(=O)[C@@H](N)Cc2ccc(O)cc2)CCNC1=O	–	–	–	–	0.122	0.576	–	–	–	8.33	–
CC(=O)O.CCC[C@@H](NC(=O)[C@@H](N)Cc1ccc(O)cc1)C(=O)NCC(=O)N[C@@H](Cc1ccccc1)C(=O)N[C@@H](CC(C)C)C(N)=O	5.89	3.27	3.1	6.81	0.227	3.52	0.905	23.2	21	–	Ratio [7]: 0.95
